Calls of active or inactive are those of the source. The rule behind the calls is not given here.
Assays:
[1] = test system: HT-29; assay: Antiproliferative activity against human HT-29 cells after 48 hrs by MTT assay; format: functional, cell-based; conditions: HT-29, 48 h
[2] = Antiproliferative activity against human HCC1428 cells after 48 hrs by MTT assay; format: functional, cell-based; conditions: HCC1428, 48 h
[3] = test system: HeLa; assay: Antiproliferative activity against human HeLa cells after 48 hrs by MTT assay; format: functional, cell-based
[4] = test system: PC-3; assay: Antiproliferative activity against paclitaxel-resistant human PC3 cells after 48 hrs by MTT assay; format: functional, cell-based; conditions: PC-3, 48 h
[5] = test system: K562; assay: Antiproliferative activity against human K562 cells after 48 hrs by MTT assay; format: functional, cell-based; conditions: K562, 48 h
[6] = Cell cycle arrest in human HCC1428 cells assessed as accumulation at G2/M phase at 6 uM after 24 hrs by propidium iodide staining based flow cytometry (reference value: […]%); format: functional
[7] = species on record: Bos taurus; assay: Inhibition of bovine brain tubulin polymerization at 5 to 10 uM measured every 1 min for 1 hr by spectrophotometric method
Method in brief: (§1)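 Bovine brain tubulin (>97% pure) in G-PEM buffer (80 mM PIPES, 0.5 mM EGTA, 1.0 mM GTP, pH 6.9) with 0.1% DMSO, set up at 4 °C with or without compound, using a commercial HTS kit. Vincristine and taxol at 5 µM as controls. Polymerization followed by A340 every 1 min for 1 h at 37 °C.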

[8] = test system: HCC1428; assay: Antiproliferative activity against human HCC1428 cells at 2 to 4 uM […] by RTCA; format: functional, cell-based
Method in brief: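 Real-time impedance (xCELLigence RTCA DP) monitoring of HCC1428 cells plated at 2000 cells/well in E-plate 16. Cells kept in RPMI-1640 with 2% FBS at 37 °C, 5% CO2 throughout. Growth curves recorded over 84 h of compound exposure. Representative of three independent experiments.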

[9] = test system: HCC1428; assay: Cell cycle arrest in human HCC1428 cells assessed as accumulation at G2/M phase after 24 hrs by propidium iodide staining based flow cytometry; format: functional
[10] = Cell cycle arrest in human HCC1428 cells assessed as accumulation at S phase at 6 uM after 24 hrs by propidium iodide staining based flow cytometry (reference value: 24.46%); format: functional
[11] = Cell cycle arrest in human HCC1428 cells assessed as accumulation at G1 phase at 3 uM after 24 hrs by propidium iodide staining based flow cytometry (reference value: 62.61%); format: functional
[12] = Cell cycle arrest in human HCC1428 cells assessed as accumulation at G2/M phase at 3 uM after 24 hrs by propidium iodide staining based flow cytometry (reference value: […]%); format: functional
[13] = Cell cycle arrest in human HCC1428 cells assessed as accumulation at G1 phase at 6 uM after 24 hrs by propidium iodide staining based flow cytometry (reference value: 62.61%); format: functional
[14] = Cell cycle arrest in human HCC1428 cells assessed as accumulation at S phase at 3 uM after 24 hrs by propidium iodide staining based flow cytometry (reference value: 24.46%); format: functional
[15] = species on record: Homo sapiens; assay: Inhibition of alpha-tubulin polymerization in human HCC1428 cells at 3 to 6 uM after 24 hrs by confocal microscopic method; format: cell-based
Method in brief: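 HCC1428 cells grown on glass coverslips and treated 24 h; 1 µM vincristine and DMSO as controls. Fixed in cold methanol/acetone (1:1) 5 min, then blocked 20 min in 3% goat serum with 0.1% Triton X-100. Stained with mouse anti-α-tubulin and a FITC secondary, DAPI 4 µg/mL 15 min. Imaged by confocal microscopy; three independent experiments.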

[16] = species on record: Bos taurus; assay: Inhibition of bovine brain tubulin polymerization at 5 uM measured every 1 min for 1 hr by spectrophotometric method; method in brief: as §1

Oc1ccc2cc1Oc1ccc(cc1)CCc1cccc(O)c1Oc1ccc(cc1)CC2
IC50 [1]: 7.57 µM | IC50 [2]: 9.25 µM | IC50 [3]: 10.5 µM | IC50 [4]: 10.9 µM | IC50 [5]: 8.52 µM

Oc1ccc2cc1Oc1cccc(c1)CCc1ccc(O)c(c1)Oc1ccc(cc1O)CC2
IC50 [1]: 12.4 µM | IC50 [2]: 19.5 µM | IC50 [3]: 19.5 µM | IC50 [5]: 10.9 µM

Oc1ccc2c(c1)CCc1ccc(O)c(c1)Oc1ccc(cc1O)CCc1cccc(O)c1O2
IC50 [1]: 15.9 µM | IC50 [2]: 22 µM | IC50 [3]: 26.8 µM | IC50 [5]: 25.3 µM

COc1cccc2c1Oc1cc(O)c(O)cc1CCc1ccc(O)c(c1)Oc1ccc(cc1)CC2
Activity [6]: 85.34% | IC50 [1]: 1.98 µM | inhibition [7]: Active | IC50 [2]: 1.51 µM | Activity [8]: Active | Activity [9]: Dose-dependent effect | Activity [10]: 11.12% | IC50 [3]: 2.61 µM | Activity [11]: 38.6% | Activity [12]: 37.7% | Activity [13]: 3.54% | IC50 [4]: 5.51 µM | IC50 [5]: 1.74 µM | Activity [14]: 23.66% | inhibition [15]: Active

Oc1cc2c(cc1O)Oc1c(O)cccc1CCc1ccc(cc1)Oc1cc(ccc1O)CC2
IC50 [1]: 7.51 µM | IC50 [2]: 8.46 µM | IC50 [3]: 10.4 µM | IC50 [4]: 7.7 µM | IC50 [5]: 6.16 µM

Oc1ccc2cc1Oc1ccc(cc1)CCc1cccc(O)c1Oc1ccccc1CC2
IC50 [1]: 12.4 µM | IC50 [2]: 19 µM | IC50 [3]: 21.5 µM | IC50 [5]: 21.6 µM

CC(=O)O[C@H]1C(=O)[C@@]2(C)[C@H]([C@H](OC(=O)c3ccccc3)[C@]3(O)C[C@H](OC(=O)[C@H](O)[C@@H](NC(=O)c4ccccc4)c4ccccc4)C(C)=C1C3(C)C)[C@]1(OC(C)=O)CO[C@@H]1C[C@@H]2O
inhibition [16]: inactive

Oc1ccc2cc1Oc1ccc(cc1)CCc1ccc(O)c(c1)Oc1ccc(cc1O)CC2
IC50 [1]: 14.8 µM | IC50 [2]: 20.1 µM | IC50 [3]: 29.4 µM | IC50 [5]: 15.6 µM

Oc1ccc2cc1Oc1ccc(cc1)CCc1ccc(O)c(c1)Oc1ccc(cc1)CC2
IC50 [1]: 11.5 µM | IC50 [2]: 15.3 µM | IC50 [3]: 22.7 µM | IC50 [5]: 10.2 µM

From ChEMBL document CHEMBL4007433, “Design, synthesis, biological evaluation and molecular modeling study of novel macrocyclic bisbibenzyl analogues as antitubulin agents” (Eur J Med Chem, 2017)
